A short description of data set [1]: Permeability of the compound after 4 hrs by PAMPA assay. In kind it is ADME. The conditions noted are these: read-out: permeability.
Data set [2] relates to SH-SY5Y. As to the kind of experiment: Neuroprotective activity against SIN1-induced toxicity in human SH-SY5Y cells at 50 to 500 uM after 24 hrs by MTT assay. In kind it is functional, cell-based. In outline:
(§1)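 SH-SY5Y cells pre-incubated 1 h with compound, then challenged with SIN-1 (0.5 mM; ONOO⁻ generation about 9 μM per minute by DHR method) or vehicle; viability by MTT assay. Mean ± SD, three independent experiments.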
(Tetrazolium assays rely on reduction of a dye to a coloured formazan, in cell work by metabolically active cells.)

The next data set relates to Astrocyte. As to the kind of experiment: Antiinflammatory activity in rat primary astrocytes assessed as inhibition of LPS-induced nitrite production at 10 uM incubated for 1 hr prior to LPS-challenge measured after 24 hrs by Greiss method. In kind it is functional, cell-based. In outline:
(§2)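 Rat primary glial cultures (microglia or astrocytes) pre-incubated 1 h with compound, then 24 h with LPS (10 μg/mL); nitrite in culture medium measured by Griess reaction. Means ± SD of three experiments.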

For data set [3], the system named is SH-SY5Y. Kind of data set: Cytotoxicity against human SH-SY5Y cells at 10 to 100 uM after 24 hrs by MTT assay. The data set is classed as cell-based. In outline: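 SH-SY5Y human neuroblastoma cells exposed to compound (10–100 μM) for 24 h; viability by MTT assay.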
The subject of data set [4] is SH-SY5Y. Kind of data set: Neuroprotective activity against 6OHDA-induced toxicity in human SH-SY5Y cells assessed as cell viability at 10 uM after 24 hrs by MTT assay (reference value: 75%). The data set is classed as functional. As to conditions: read-out: Activity.
Data set [5] in a line: Antioxidant activity against peroxyl radical production assessed as trolox equivalent by ORAC assay. The data set is classed as functional. In outline: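 Oxygen radical absorbance capacity assay, fluorescein as fluorescent probe, peroxyl radical scavenging; expressed as μmol Trolox equivalents per μmol compound, mean of n = 3 ± SD.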
Data set [6] in a line: Cytotoxicity against rat primary microglia cells at 10 uM after 24 hrs by MTT assay. The data set is classed as cell-based. In outline: (§3)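 Rat primary astrocyte or microglia cultures exposed 24 h to compound (10 μM); cytotoxicity assessed in vitro.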
Data set [7] is described as follows: Cytotoxicity against rat primary astrocytes at 10 uM after 24 hrs by MTT assay. The data set is classed as cell-based. As to conditions: astrocyte. In outline: as §3
A short description of data set [8]: Antioxidant activity against peroxynitrite assessed as inhibition of alpha-synuclein nitration at 50 uM by Western blot analysis. The data set is classed as functional. In short, it runs like this:
(§4)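 α-Synuclein (5 μM) exposed to authentic ONOO⁻ (200 μM) with compound (50 μM) or 1% DMSO; 12% SDS-PAGE, western blot with anti-αS and anti-3-nitrotyrosine antibodies; densitometry of anti-nitrotyrosine blots used for dose-response. Reverse-addition ONOO⁻ control included.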
(In general: Immunoblotting shows a protein as a band on a membrane.)

The test system of a further data set is Microglia. As to the kind of experiment: Antiinflammatory activity in rat primary microglia cells assessed as inhibition of LPS-induced nitrite production at 10 uM incubated for 1 hr prior to LPS-challenge measured after 24 hrs by Greiss method. The data set is classed as functional. In outline: as §2
The nature of data set [9]: Antioxidant activity against peroxynitrite assessed as inhibition of RNAse nitration by Western blot analysis. The data set is classed as functional. In outline:
(§5)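 RNase A or cytochrome c (5 μM) treated with authentic ONOO⁻ (200 μM) in presence of compound; 12% SDS-PAGE and western blot probed with anti-3-nitrotyrosine antibody.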

A short description of data set [10]: Antioxidant activity against peroxynitrite assessed as inhibition of cytochrome c nitration by Western blot analysis. In kind it is functional. In short, it runs like this:
as §5

A short description of data set [11]: Antioxidant activity against peroxynitrite assessed as inhibition of alpha-synuclein aggregate formation at 50 uM by Western blot analysis. The data set is classed as functional. In short, it runs like this: as §4
The nature of data set [12]: Antioxidant activity against peroxynitrite radical at 50 uM by mass spectroscopic analysis. In kind it is functional. In short, it runs like this: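 Compound (50 μM) reacted with 500 μM ONOO⁻ in 50 mM potassium phosphate, pH 7.4, without NaNO₂; reaction products resolved chromatographically and characterised by mass spectrometry.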
Data set [13] can be described thus: Antioxidant activity against peroxynitrite assessed as inhibition of alpha-synuclein nitration by Western blot analysis. In kind it is functional. In outline:
as §4

For data set [14], the system named is SH-SY5Y. As to the kind of experiment: Neuroprotective activity against SIN1-induced toxicity in human SH-SY5Y cells assessed as cell viability at 500 uM after 24 hrs by MTT assay relative to control. The data set is classed as functional. As to conditions: read-out: Activity. In short, it runs like this: as §1
Data set [15] in a line: Antioxidant activity against CO3 radical production by Western blot analysis. In kind it is functional.
A short description of data set [16]: Antioxidant activity against NO2 radical production by Western blot analysis. In kind it is functional.
Data set [17] concerns SH-SY5Y. As to the kind of experiment: Neuroprotective activity against SIN1-induced toxicity in human SH-SY5Y cells assessed as cell viability at 100 uM after 24 hrs by MTT assay relative to control. The conditions noted are these: read-out: Activity. The data set is classed as functional. In short, it runs like this:
as §1

Data set [18] has as its system SH-SY5Y. As to the kind of experiment: Neuroprotective activity against SIN1-induced toxicity in human SH-SY5Y cells after 24 hrs by MTT assay. The data set is classed as functional, cell-based. In outline:
as §1

Data set [19] can be described thus: Antioxidant activity against OH radical production by Western blot analysis. The data set is classed as functional.
A short description of data set [20]: Antioxidant activity against NO2 radical assessed as mono nitreated derivative formation at 50 uM by mass spectroscopic analysis. The data set is classed as functional. In short, it runs like this: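 Compound (50 μM) preincubated with excess NaNO₂ (4 mM), converting •OH to •NO₂, then 500 μM ONOO⁻ in 50 mM potassium phosphate, pH 7.4; products analysed by chromatography with mass spectrometry, tracking nitrated-product peak.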

Activity calls are given as the source filed them. No cut-off for these calls is given here.

Turning to `CCn1cc(C(=O)O)c(=O)c2cc(F)c(N3CCNCC3)nc21` [ENOXACIN], the Papp at 4 h in data set [1] was 1.7 ×10⁻⁶ cm/s.
For the compound `CC(C)(C)c1cc(/C=[N+](\[O-])C(C)(C)C)cc(C(C)(C)C)c1O`, the result in the data set on SH-SY5Y [2] was inactive. In addition, the inhibition entry (with Astrocyte; in [8]; in the data set on Microglia; in [9]; in data set [10]; in data set [11]) was “Active” each time. The Activity result is “Non-toxic” with SH-SY5Y [3], 2 equiv in [5], “Non-toxic” in [6] and “Non-toxic” in data set [7]. Further, the viability at 10 µM with SH-SY5Y [4] was 100%. Besides, the Papp at 4 h in [1] turned out to be 10.2 ×10⁻⁶ cm/s.
`CC(C)(C)/[N+]([O-])=C/c1ccccc1`: in data set [5], the Activity came out at 0.014 equiv.
On to `CC(C)(C)/[N+]([O-])=C/c1ccc(O)cc1`, for which the inhibition result (in the data set with Astrocyte; in data set [8]; with Microglia; in data set [9]; in data set [10]; in data set [11]) was “Active” each time. Further, the Activity entry in the data set with SH-SY5Y [3] is “Non-toxic”; in [5], 3.2 equiv; in data set [6], “Non-toxic”; in data set [7], “Non-toxic”; in the data set on SH-SY5Y [18], “Dose-dependent effect”. For the same compound, in the data set with SH-SY5Y [4], the viability at 10 µM came out at 100%. The result in [12], in data set [15], in data set [16], in [19] and in data set [20] was Active. Moreover, the inhibition result in data set [13] is “Dose-dependent effect”. Besides, the viability at 500 µM in the data set on SH-SY5Y [14] was 100%. For the same compound, in [1], the Papp at 4 h turned out to be 0.2 ×10⁻⁶ cm/s. Also, the viability at 100 µM in the data set with SH-SY5Y [17] was 91%.
On to `CN1C(C(=O)Nc2ccccn2)=C(O)c2ccccc2S1(=O)=O` [PIROXICAM], for which the Papp at 4 h in data set [1] came to 1.6 ×10⁻⁶ cm/s.
With `CC(C)(C)/[N+]([O-])=C/c1ccccc1O`, in the data set with SH-SY5Y [2], the result was inactive. Moreover, the inhibition entry in the data set on Astrocyte and in the data set with Microglia was “Active” throughout. Further, the Activity entry in the data set with SH-SY5Y [3] was “Non-toxic”; in [5], 2.6 equiv; in data set [6], “Non-toxic”; in data set [7], “Non-toxic”. Also, the viability at 10 µM with SH-SY5Y [4] was found to be 100%. In addition, in data set [1], the Papp at 4 h came to 37.5 ×10⁻⁶ cm/s.
In the case of `CNCCCN1c2ccccc2CCc2ccccc21` [DESIPRAMINE], the Papp at 4 h in data set [1] was 14.4 ×10⁻⁶ cm/s.
